Columns and labels:
Adenosine receptor A2a = Adenosine receptor A2a (Homo sapiens, UniProt P29274); assay: Displacement of [3H]ZM241385 from human adenosine A2A receptor expressed in HEK293 cells by scintillation counting; assay type: cell-based
[1] = biological target: T1, Adenosine receptor A3 (Homo sapiens) (UniProt P0DMS8); assay: Displacement of [I125]I-AB-MECA from human adenosine A3 receptor expressed in CHO cells at 10 uM by scintillation counting; assay type: cell-based
T1 sequence (whole entry): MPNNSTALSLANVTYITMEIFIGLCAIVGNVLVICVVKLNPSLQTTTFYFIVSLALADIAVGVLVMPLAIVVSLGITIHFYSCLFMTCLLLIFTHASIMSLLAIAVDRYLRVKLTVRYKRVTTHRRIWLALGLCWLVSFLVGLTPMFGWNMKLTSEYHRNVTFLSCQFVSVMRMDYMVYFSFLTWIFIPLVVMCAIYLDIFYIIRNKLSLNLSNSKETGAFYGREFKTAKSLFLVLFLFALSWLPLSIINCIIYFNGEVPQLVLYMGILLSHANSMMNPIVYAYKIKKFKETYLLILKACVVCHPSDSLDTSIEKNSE

Homo sapiens [2] = species: Homo sapiens; assay: Selectivity ratio of Ki for human adenosine A3 receptor to Ki for human adenosine A2A receptor
Adenosine receptor A2b = biological target: T2, Adenosine receptor A2b (Homo sapiens, UniProt P29275); assay: Antagonist activity at human recombinant adenosine A2B receptor expressed in CHO cells assessed as inhibition of NECA-stimulated adenylyl cyclase activity; assay type: functional, cell-based
T2 sequence (P29275 whole entry): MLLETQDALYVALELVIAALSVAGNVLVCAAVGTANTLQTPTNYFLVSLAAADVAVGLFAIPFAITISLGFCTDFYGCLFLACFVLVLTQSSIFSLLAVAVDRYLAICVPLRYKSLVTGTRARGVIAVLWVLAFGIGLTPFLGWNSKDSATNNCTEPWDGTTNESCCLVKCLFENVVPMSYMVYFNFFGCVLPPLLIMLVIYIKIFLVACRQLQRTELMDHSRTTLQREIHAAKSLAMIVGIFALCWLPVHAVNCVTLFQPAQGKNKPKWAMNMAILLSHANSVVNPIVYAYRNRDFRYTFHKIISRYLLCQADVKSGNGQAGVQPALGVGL
Procedure, shortened: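 Membranes from CHO cells stably expressing the hA2B receptor were incubated 20 min with about 150,000 cpm [α-32P]ATP, without EGTA and NaCl. The read-out was antagonist concentration-dependent inhibition of NECA-stimulated adenylyl cyclase. IC50 was calculated with the Hill equation.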

[3] = biological target: T3, Adenosine receptor A1 (Homo sapiens) (UniProt P30542); assay: Displacement of [3H]DPCPX from human adenosine A1 receptor expressed in HEK293 cells at 10 uM by scintillation counting; assay type: cell-based
T3 sequence (whole entry): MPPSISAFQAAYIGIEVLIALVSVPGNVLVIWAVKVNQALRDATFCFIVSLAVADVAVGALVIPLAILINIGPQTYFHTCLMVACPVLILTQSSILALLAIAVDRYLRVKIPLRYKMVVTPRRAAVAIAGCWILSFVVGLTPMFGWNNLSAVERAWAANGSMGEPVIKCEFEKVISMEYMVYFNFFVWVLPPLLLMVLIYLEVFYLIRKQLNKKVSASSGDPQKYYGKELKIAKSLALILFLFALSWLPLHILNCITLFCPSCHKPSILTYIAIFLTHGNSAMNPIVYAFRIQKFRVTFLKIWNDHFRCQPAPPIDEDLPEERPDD

Adenosine receptor A1 = biological target: T4, Adenosine receptor A1 (Homo sapiens, UniProt P30542); assay: Displacement of [3H]DPCPX from human adenosine A1 receptor expressed in HEK293 cells by scintillation counting; assay type: cell-based
T4 sequence (P30542 whole entry): T3 sequence (whole entry)

Homo sapiens [4] = species: Homo sapiens; assay: Selectivity ratio of Ki for human adenosine A1 receptor to Ki for human adenosine A2A receptor
[5] = biological target: T1, Adenosine receptor A3 (Homo sapiens); assay: Antagonist activity at human adenosine A3 receptor; assay type: functional
[6] = biological target: T5, Adenosine receptor A1 (Rattus norvegicus) (UniProt P25099); assay: Antagonist activity at rat adenosine A1 receptor; assay type: functional
T5 sequence (whole entry): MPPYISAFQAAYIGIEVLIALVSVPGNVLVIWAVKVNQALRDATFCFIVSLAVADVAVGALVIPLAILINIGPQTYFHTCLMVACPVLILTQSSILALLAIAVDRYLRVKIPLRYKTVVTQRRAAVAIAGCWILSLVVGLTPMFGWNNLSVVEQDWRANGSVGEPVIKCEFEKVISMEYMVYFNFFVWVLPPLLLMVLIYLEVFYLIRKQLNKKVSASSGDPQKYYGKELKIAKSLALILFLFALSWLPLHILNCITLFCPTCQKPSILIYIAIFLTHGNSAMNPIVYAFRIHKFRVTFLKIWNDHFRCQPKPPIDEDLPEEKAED

[7] = biological target: T6, Adenosine receptor A2b (Homo sapiens) (UniProt P29275); assay: Antagonist activity at human adenosine A2B receptor; assay type: functional
T6 sequence (whole entry): T2 sequence (P29275 whole entry)

Adenosine receptor A3 = biological target: T7, Adenosine receptor A3 (Homo sapiens, UniProt P0DMS8); assay: Displacement of [I125]I-AB-MECA from human adenosine A3 receptor expressed in CHO cells by scintillation counting; assay type: cell-based
T7 sequence (P0DMS8 whole entry): T1 sequence (whole entry)

Sequence of Adenosine receptor A2a (P29274 whole entry): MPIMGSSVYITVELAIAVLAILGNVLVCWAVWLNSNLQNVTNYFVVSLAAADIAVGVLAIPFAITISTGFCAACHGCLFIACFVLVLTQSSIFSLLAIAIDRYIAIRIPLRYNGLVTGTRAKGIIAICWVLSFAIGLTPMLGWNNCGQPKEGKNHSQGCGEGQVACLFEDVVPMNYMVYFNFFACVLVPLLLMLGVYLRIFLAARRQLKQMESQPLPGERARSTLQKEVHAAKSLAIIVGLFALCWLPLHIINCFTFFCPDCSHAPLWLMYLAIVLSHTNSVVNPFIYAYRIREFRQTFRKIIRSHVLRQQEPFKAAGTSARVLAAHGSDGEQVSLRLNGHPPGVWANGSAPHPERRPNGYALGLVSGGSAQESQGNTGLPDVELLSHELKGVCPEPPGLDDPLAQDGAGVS

Row | SMILES | Ki (Adenosine receptor A2a) | Activity [1] | Ratio Ki (Homo sapiens [2]) | IC50 (Adenosine receptor A2b) | Activity [3] | Ki (Adenosine receptor A1) | Ratio Ki (Homo sapiens [4]) | Antagonist potency [5] | INH [6] | Antagonist potency (inhibitory concentration) [7] | Ki (Adenosine receptor A3)
1 | Nc1nc(N2CCN(C(=O)c3ccc([N+](=O)[O-])cc3)CC2)nc2nc(-c3ccco3)nn12 | 212 nM | 50.9% | 40 | > 100 µM | 35.5% | – | – | – | – | – | –
2 | Nc1nc(N)n2nc(-c3ccco3)nc2n1 | 160 nM | 36.4% | – | 11.1 µM | – | 1410 nM | 9 | – | – | – | –
3 | CSc1nc(NC(=O)C(c2ccccc2)c2ccccc2)n2nc(-c3ccco3)nc2n1 | – | – | – | – | – | – | – | 170 nM | 557 nM | > 100 µM | –
4 | Nc1nc(N2CCN(Cc3ccc(Cl)cc3)CC2)nc2nc(-c3ccco3)nn12 | 102 nM | 66.8% | – | > 30 µM | – | 220 nM | 2.1 | – | – | – | –
5 | Nc1nc(N2CCN(Cc3ccc(F)cc3)CC2)nc2nc(-c3ccco3)nn12 | 52.3 nM | 71.3% | – | > 10 µM | – | 655 nM | 12.5 | – | – | – | –
6 | Nc1nc(N2CCN(Cc3cccc(Cl)c3)CC2)nc2nc(-c3ccco3)nn12 | 51.8 nM | 52.7% | 200 | > 30 µM | – | 1510 nM | 29 | – | – | – | –
7 | COC(=O)CCC(=O)N1CCN(c2nc(N)n3nc(-c4ccco4)nc3n2)CC1 | 66.2 nM | 37.2% | – | > 100 µM | 19.4% | – | – | – | – | – | –
8 | NCCCCCNc1nc(N)n2nc(-c3ccco3)nc2n1 | 90.1 nM | 49.9% | – | > 10 µM | – | 2950 nM | 33 | – | – | – | –
9 | NCCNc1nc(NCCN)n2nc(-c3ccco3)nc2n1 | 38200 nM | 17.7% | – | > 100 µM | 10.7% | – | 0.3 | – | – | – | –
10 | Nc1nc(N2CCN(C(=O)C(Cl)Cl)CC2)nc2nc(-c3ccco3)nn12 | 282 nM | 33.6% | – | > 100 µM | 34.6% | – | – | – | – | – | –
11 | Nc1nc(N2CCN(C(=O)c3ccccc3)CC2)nc2nc(-c3ccco3)nn12 | 348 nM | 22.6% | – | > 100 µM | 27.7% | – | – | – | – | – | –
12 | Nc1nc(N2CCN(C(=O)Cc3ccc(Cl)cc3)CC2)nc2nc(-c3ccco3)nn12 | 39.1 nM | – | 32 | > 100 µM | – | 991 nM | 25 | – | – | – | 1260 nM
13 | NCCNc1nc(N)n2nc(-c3ccco3)nc2n1 | 567 nM | 30.8% | – | > 100 µM | 35.8% | – | – | – | – | – | –
14 | CC(C)(C)OC(=O)NCCCNc1nc(N)n2nc(-c3ccco3)nc2n1 | 38.6 nM | 77.3% | – | 20.6 µM | – | 344 nM | 9 | – | – | – | –
15 | CC(C)(C)OC(=O)NCCOCCOCCNc1nc(N)n2nc(-c3ccco3)nc2n1 | 17.8 nM | 74% | – | > 10 µM | – | 1580 nM | 89 | – | – | – | –
16 | CC(C)(C)C(=O)N1CCN(c2nc(N)n3nc(-c4ccco4)nc3n2)CC1 | 58.4 nM | 32.3% | – | > 100 µM | 38.7% | – | – | – | – | – | –
17 | Nc1nc(N2CCN(C(=O)Cc3ccccc3)CC2)nc2nc(-c3ccco3)nn12 | 94.8 nM | 64.5% | – | > 100 µM | – | 3510 nM | 37 | – | – | – | –
18 | CC(C)(C)OC(=O)N1CCN(c2nc(N)n3nc(-c4ccco4)nc3n2)CC1 | 21 nM | 56.6% | 400 | > 10 µM | – | 5400 nM | 257 | – | – | – | –
19 | Nc1nc(N2CCN(C(=O)C(c3ccccc3)c3ccccc3)CC2)nc2nc(-c3ccco3)nn12 | 92.9 nM | 40.6% | – | > 100 µM | – | 7470 nM | 80 | – | – | – | –

— ChEMBL document CHEMBL1926574, “Synthesis and biological evaluation of a new series of 1,2,4-triazolo[1,5-a]-1,3,5-triazines as human A(2A) adenosine receptor antagonists with improved water solubility” (J Med Chem, 2011)
